Measurements: ChEMBL document CHEMBL3227971, “Synthesis and antibacterial activity of 2-oxocephalosporins” (1979)
Values after ≈ are worked out from the molar mass of the structure shown.

Experiments:
Type in all cases: functional
Serratia marcescens = test: Antimicrobial activity against Serratia marcescens 20019 by two fold serial dilution technique
Summary of the method: (§1)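 MIC determined by twofold serial broth dilution in nutrient broth, reported in μg/mL.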

Proteus mirabilis [1] = test: Antimicrobial activity against Proteus mirabilis 9716 by two fold serial dilution technique; summary of the method: as §1
Enterococcus faecalis = test: Antimicrobial activity against Streptococcus faecalis 20688 by two fold serial dilution technique; summary of the method: as §1
Staphylococcus aureus [2] = test: Antimicrobial activity against methicillin-resistant Staphylococcus aureus 15097 by two fold serial dilution technique
Summary of the method: (§2)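 MIC determined by twofold serial dilution in nutrient broth; values reported in μg/mL.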

Enterobacter cloacae [3] = test: Antimicrobial activity against Enterobacter cloacae 9659 by two fold serial dilution technique; summary of the method: as §1
Proteus mirabilis [4] = test: Antimicrobial activity against Proteus mirabilis 9900 by two fold serial dilution technique; summary of the method: as §1
Pseudomonas aeruginosa = test: Antimicrobial activity against Pseudomonas aeruginosa 9843 by two fold serial dilution technique; summary of the method: as §1
Providencia rettgeri = test: Antimicrobial activity against Providencia rettgeri 21205 by two fold serial dilution technique; summary of the method: as §1
Escherichia coli [5] = test: Antimicrobial activity against Escherichia coli 15119 by two fold serial dilution technique; summary of the method: as §1
Klebsiella pneumoniae [6] = test: Antimicrobial activity against Klebsiella pneumoniae 15130 by two fold serial dilution technique; summary of the method: as §1
Streptococcus pneumoniae = test: Antimicrobial activity against Streptococcus pneumoniae 1985 by two fold serial dilution technique; summary of the method: as §1
Staphylococcus aureus [7] = test: Antimicrobial activity against penicillin-resistant Staphylococcus aureus 9606 by two fold serial dilution technique; summary of the method: as §2
Staphylococcus aureus [8] = test: Antimicrobial activity against Staphylococcus aureus 9537 by two fold serial dilution technique in presence of 50% serum
Escherichia coli [9] = test: Antimicrobial activity against Escherichia coli 20341 by two fold serial dilution technique; summary of the method: as §1
Klebsiella pneumoniae [10] = test: Antimicrobial activity against Klebsiella pneumoniae 20468 by two fold serial dilution technique; summary of the method: as §1
Streptococcus pyogenes = test: Antimicrobial activity against Streptococcus pyogenes 9604 by two fold serial dilution technique; summary of the method: as §1
Enterobacter cloacae [11] = test: Antimicrobial activity against Enterobacter cloacae 9656 by two fold serial dilution technique; summary of the method: as §1
Morganella morganii = test: Antimicrobial activity against Proteus morganii 15153 by two fold serial dilution technique; summary of the method: as §1
Staphylococcus aureus [12] = test: Antimicrobial activity against Staphylococcus aureus 9537 by two fold serial dilution technique; summary of the method: as §1

| SMILES | MIC (Serratia marcescens) [µg/mL] | MIC (Proteus mirabilis [1]) [µg/mL] | MIC (Enterococcus faecalis) [µg/mL] | MIC (Staphylococcus aureus [2]) [µg/mL] | MIC (Enterobacter cloacae [3]) [µg/mL] | MIC (Proteus mirabilis [4]) [µg/mL] | MIC (Pseudomonas aeruginosa) [µg/mL] | MIC (Providencia rettgeri) [µg/mL] | MIC (Escherichia coli [5]) [µg/mL] | MIC (Klebsiella pneumoniae [6]) [µg/mL] | MIC (Streptococcus pneumoniae) [µg/mL] | MIC (Staphylococcus aureus [7]) [µg/mL] | MIC (Staphylococcus aureus [8]) [µg/mL] | MIC (Escherichia coli [9]) [µg/mL] | MIC (Klebsiella pneumoniae [10]) [µg/mL] | MIC (Streptococcus pyogenes) [µg/mL] | MIC (Enterobacter cloacae [11]) [µg/mL] | MIC (Morganella morganii) [µg/mL] | MIC (Staphylococcus aureus [12]) [µg/mL] |
| --- | --- | --- | --- | --- | --- | --- | --- | --- | --- | --- | --- | --- | --- | --- | --- | --- | --- | --- | --- |
| CC1=C(C(=O)O)N2C(=O)[C@@H](NC(=O)COc3ccccc3)[C@H]2SC1=O | > 125 | 125 (≈ 345 µM) | 63 (≈ 174 µM) | > 125 | > 125 | 125 (≈ 345 µM) | > 125 | > 125 | > 125 | > 125 | 32 (≈ 88.3 µM) | 125 (≈ 345 µM) | > 63 | > 125 | > 125 | 32 (≈ 88.3 µM) | > 125 | > 125 | 8 (≈ 22.1 µM) |
| CC(=O)OCC1=C(C(=O)O)N2C(=O)[C@@H](NC(=O)Cc3cccs3)[C@H]2SC1=O | > 125 | 63 (≈ 153 µM) | 125 (≈ 305 µM) | > 125 | > 125 | 32 (≈ 78 µM) | > 125 | > 125 | > 125 | > 125 | 1 (≈ 2.44 µM) | 16 (≈ 39 µM) | 63 | > 125 | > 125 | 1 (≈ 2.44 µM) | > 125 | > 125 | 4 (≈ 9.75 µM) |
| CC1=C(C(=O)O)N2C(=O)[C@@H](N)[C@H]2SC1=O.Cc1ccc(S(=O)(=O)O)cc1 | > 125 | 125 | 32 | 125 | > 125 | > 125 | > 125 | 125 | > 125 | > 125 | 63 | > 125 | > 63 | > 125 | > 125 | 125 | > 125 | > 125 | 32 |
| CC1=C(C(=O)O)N2C(=O)[C@@H](NC(=O)Cc3cccs3)[C@H]2SC1=O | > 125 | 63 (≈ 179 µM) | 63 (≈ 179 µM) | > 125 | > 125 | 63 (≈ 179 µM) | > 125 | > 125 | > 125 | > 125 | 63 (≈ 179 µM) | > 125 | > 63 | > 125 | > 125 | 125 (≈ 355 µM) | > 125 | > 125 | 8 (≈ 22.7 µM) |
| CC(=O)OCC1=C(C(=O)O)N2C(=O)[C@@H](NC(=O)Cc3cccs3)[C@H]2SC1 [CEPHALOTHIN] | > 125 | 2 (≈ 5.04 µM) | 32 (≈ 80.7 µM) | 32 (≈ 80.7 µM) | > 125 | 1 (≈ 2.52 µM) | > 125 | 63 (≈ 159 µM) | 16 (≈ 40.4 µM) | 16 (≈ 40.4 µM) | 0.06 (≈ 0.151 µM) | 0.5 (≈ 1.26 µM) | 8 | 16 (≈ 40.4 µM) | > 125 | 0.13 (≈ 0.328 µM) | > 125 | > 125 | 0.13 (≈ 0.328 µM) |
